KCNK9 block – KCNK9 potassium channel inhibitors, primary screen, HEK293 cells, thallium flux. FluxOR thallium flux fluorescence; active compounds read low. B-score at 10 µM. 1.2% of 310,000 active;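 active = ratio B-score over 3 SD below the library mean, with starting fluorescence within 5 SD of its mean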;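 also: negative B-score means less thallium flux so channel inhibition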
KCNQ1 act – potentiators or activators of KCNQ1 channel, primary screen, cell-based, thallium flux, high-throughput. Potassium voltage-gated channel subfamily KQT member 1 (Homo sapiens), P51787. CHO-K1 KCNQ1, thallium flux FluxOR fluorescence; active compounds read high. B-score at 10 µM. 0.35% of 310,000 active;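 active = fluorescence ratio B-score, a plate-corrected score, at least three library SD, with initial intensity B-score within 5 SD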
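System: Stable KCNQ1 CHO-K1 line | Incubation: 90 min dye loading and 20 min compound exposure, both at room temperature | Measure: Ratio B score | Medium: Assay buffer for compound exposure, DMSO matched across wells | Compound dosing: Single-concentration screen | Probe or stimulus: K+/Tl+ depolarizing stimulus | Measured by: Kinetic FluxOR fluorescence, 10 s baseline plus 110 s post-stimulus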
Kir21 block – inhibitors of mouse Kir2.1 inward-rectifier potassium channel; HEK293-Kir2.1, FluxOR thallium flux fluorescence; active compounds read low; 0.85% of 310,000 active; B-score at 10 µM; Inward rectifier potassium channel 2 (Mus musculus), P35561; AID 1672, 2009;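 active = fluorescence ratio B-score at or below minus 3 SD of library scores, with starting-brightness B-score within 2 SD, cut at about -4.2 in these data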;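 also: channel flux triggered by added potassium and thallium sulfate stimulus; B-score of peak minus minimum fluorescence over baseline after thallium stimulus; more negative B-score means stronger Kir2.1 block with less thallium influx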
KCNQ1 inh – inhibitors of human KCNQ1 channel, primary screen, cell-based, thallium flux, high-throughput. B-score at 10 µM. Potassium voltage-gated channel subfamily KQT member 1 (Homo sapiens), P51787. 1.3% of 310,000 active. AID 2642, 2010. CHO-K1 KCNQ1, FluxOR thallium flux fluorescence; active compounds read high;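 active = compounds whose thallium flux B-score, printed positive for inhibition, exceeds three library SD while starting fluorescence stays within three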;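 also: channel opened by potassium depolarization with thallium stimulus after 20 min compound exposure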
KCNK3 inh – human KCNK3 channel inhibitors, primary screen, CHO cells, FluxOR thallium flux, B-score; Potassium channel subfamily K member 3 (Homo sapiens), O14649; FluxOR fluorescence; active compounds read low; B-score at 10 µM; 0.84% of 340,000 active; AID 602410, 2012;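 active = B-score under library mean minus 4 SD, starting fluorescence ratio at most library mean plus 5 SD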;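 also: more negative B-score means stronger inhibition of thallium flux through KCNK3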
Target sequence (O14649 whole entry, looked up): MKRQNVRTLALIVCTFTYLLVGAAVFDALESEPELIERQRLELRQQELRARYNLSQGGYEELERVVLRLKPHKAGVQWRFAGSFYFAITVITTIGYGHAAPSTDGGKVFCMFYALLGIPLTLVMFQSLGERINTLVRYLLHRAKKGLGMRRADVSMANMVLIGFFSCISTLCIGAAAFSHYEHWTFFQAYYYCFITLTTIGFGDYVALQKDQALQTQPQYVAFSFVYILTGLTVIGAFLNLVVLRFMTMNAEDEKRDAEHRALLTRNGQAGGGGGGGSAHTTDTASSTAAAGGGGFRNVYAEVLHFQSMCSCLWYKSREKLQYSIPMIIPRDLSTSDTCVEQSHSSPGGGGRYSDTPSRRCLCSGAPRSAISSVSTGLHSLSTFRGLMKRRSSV
hERG protect – hERG rescue from dofetilide block, primary screen, cell-based, CHO-hERG, FluxOR thallium flux, dofetilide IC70; activation (rescue from dofetilide block), less the hit threshold, % at 10 µM; 0.51% of 310,000 active; Voltage-gated inwardly rectifying potassium channel KCNH2 (Homo sapiens), Q12809; AID 1511, 2009; dofetilide IC70 present;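 active = activation above the mean of controls blocked by dofetilide plus 5 SD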;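 also: thallium influx through hERG after potassium depolarization seen as dye fluorescence rise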
KCNK9 block conf – KCNK9 potassium channel inhibitors, confirmation, HEK293 cells, thallium flux, duplicate; shares compounds with KCNK9 block; FluxOR thallium flux fluorescence; inhibition, % at 10 µM; 43% of 4,900 active;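 active = thallium signal inhibited by more than 5 SD of the compound-free buffer control wells, on both duplicate plates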;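 also: 0% = assay buffer control wells without compound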
Kir21 sel – mouse Kir2.1 channel inhibition, confirmation, selectivity assay for KCNK9 modulator project, cell-based, HEK293, thallium flux; shares compounds with KCNK9 block; Kir2.1 cells, FluxOR thallium flux fluorescence; inhibition, % at 10 µM; 4% of 4,900 active; AID 492993, 2010;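 active = thallium signal drop more than 5 SD beyond the mean of the no-compound control wells, seen in both duplicate plates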;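 also: signal is fluorescence rise after thallium addition divided by baseline fluorescence; plate controls were assay buffer only for no effect and full block by chlorpromazine control for full effect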
KCNK9 uninduced – thallium flux in non-induced HEK293 cells, confirmation, counter-screen for KCNK9 inhibitor project, cell-based, second counter screen, non-induced KCNK9-HEK293; 40% of 4,900 active; inhibition, % at 10 µM; FluxOR thallium flux; shares compounds with KCNK9 block; AID 492997, 2010;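 active = thallium signal drop beyond 5 SD of the untreated control mean, on both duplicate plates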;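 also: plate controls were buffer only IC0 wells for no effect and SID17386958 at its maximal inhibitory level for full effect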
* marks the source's active call; other numbers are inactive results; i = inactive; · = not tested or not shown. Most compounds without a hit are left out; they make up all but 3.7% or so of the library.

SMILES | KCNK9 block | KCNQ1 act | Kir21 block | KCNQ1 inh | KCNK3 inh | hERG protect | KCNK9 block conf | Kir21 sel | KCNK9 uninduced
COC(=O)c1c(N)sc2c1CCN(c1ncc(C(F)(F)F)cc1Cl)C2 | -9.4* | i | -0.42 | i | i | -4 | 38%* | i | i
CCOc1ccccc1N(C)C(=O)c1cc2c(=O)n(CC)c3ccccc3c2s1 | -14* | i | -0.69 | i | i | -8 | 70%* | i | 38%*
CC(=O)c1ccc(N2C(=NC(=O)CCc3ccccc3)SC3CS(=O)(=O)CC32)cc1 (stereo not drawn) | i | i | 0.42 | i | i | -10 | · | · | ·
CCSc1nc(N2CCCCC2)c2c(c1C#N)CCCC2 | -12* | i | 0.11 | i | i | -12 | 57%* | i | 46%*
Cc1cc(C)cc(SCc2noc(C(=O)NCCC(C)C)c2C(=O)NCCC(C)C)c1 | i | i | 0.06 | i | i | -7 | i | i | i
Oc1ccc(-c2nc3c4c(ncn3n2)-c2ccccc2CC42CCCC2)cc1 | -9* | i | -0.84 | i | i | -7 | 36%* | i | 35%*
CCOC(=O)C1=C(CC)Nc2ccccc2N/C1=N\S(=O)(=O)c1ccc2ccccc2c1 | i | i | 0.1 | i | i | -17 | i | i | i
O=c1c2c(ncn2C2CCCC2)n(Cc2ccccc2)c(=O)n1CCOc1ccc(Br)cc1 | i | i | -0.13 | i | i | -9 | i | i | i
Fc1cccc(Cl)c1CSc1ccc(-c2cccnc2)nn1 | -11* | i | -0.28 | i | i | -8 | 33%* | i | i
Clc1ccc(COc2ccccc2CNCc2cccnc2)cc1 | i | i | -2.1 | i | i | -1 | · | · | ·
COc1ccc(/C=C/C(=O)OCC(=O)NC2CCCC2)cc1 | · | · | · | · | i | · | · | · | ·
CC(C)(C)c1ccc(OCC(O)CN2CCc3ccccc3C2)cc1 (stereo not drawn) | i | i | -0.28 | i | i | -18 | · | · | ·
CC(C)CCNC(=O)c1onc(CSc2ccc(F)c(F)c2)c1C(=O)NCCC(C)C | i | i | 2.6 | i | i | -5 | i | i | i
COc1ccc(C(=O)Nc2ccc(Cl)cc2C(=O)NCc2ccco2)cc1 | i | i | 2.4 | i | i | -19 | · | · | ·
CN(C)CCn1nnc2c(=O)oc3ccccc3c21 | i | i | 2.7 | i | i | -4 | · | · | ·
COc1ccc(C(=O)NC(C)CCc2ccccc2)cc1 (stereo not drawn) | i | i | 1.5 | i | i | -2 | · | · | ·
Cc1nc(Nc2ccc(Cl)cc2Cl)sc1C(=O)Nc1ccccc1 | i | i | -0.52 | i | i | -6 | i | i | i
CCOc1ccc(N(CC(=O)N2CCCCC2)S(=O)(=O)c2ccc(Cl)cc2)cc1 | i | i | -1.3 | i | i | -9 | · | · | ·
Cc1onc(-c2ccccc2Cl)c1C(=O)Nc1nnc(-c2ccc(F)cc2)s1 | i | i | 0.81 | i | i | -8 | · | · | ·
COc1ccccc1NC(=S)NC(=O)c1c(-c2ccccc2Cl)noc1C | i | i | -0.18 | i | i | -7 | i | i | i
OC(COC(c1ccc(Cl)cc1)c1ccc(Cl)cc1)CN1CCc2ccccc2C1 (stereo not drawn) | -16* | i | -0.39 | i | i | -23 | 58%* | i | 38%*
O=[N+]([O-])c1ccc(COc2cccc(CNc3ccc(F)cc3)c2)cc1 | -8.3* | i | -0.03 | 6* | i | -2 | 41%* | i | i
COc1c(C)cc(Br)cc1C(=O)NC(=S)Nc1ccc(Cl)c(C(=O)O)c1 | i | i | 0.63 | i | i | -5 | i | i | i
COc1cccc(CCNC(=O)c2cc(COc3c(F)cccc3F)on2)c1 | i | i | 1.6 | i | i | -12 | i | i | i
CCOC(=O)C1CCN(c2cc3c(cc2NC(=O)c2ccccc2)n(C)c(=O)n3C)CC1 | i | i | 0.86 | i | i | -10 | · | · | ·
SMILES | KCNK9 block | KCNQ1 act | Kir21 block | KCNQ1 inh | KCNK3 inh | hERG protect | KCNK9 block conf | Kir21 sel | KCNK9 uninduced
COc1ccc(C2c3[nH]c4ccccc4c3CCN2Cc2ccoc2)c(F)c1 (stereo not drawn) | i | i | -0.41 | i | i | -33 | i | i | i
CCN(CC(=O)NC(C)C)C(=O)[C@H](C)NC(=O)c1ccc(Br)cc1 | i | i | 0.08 | i | i | -9 | · | · | ·
CCOc1ccc(N2C(=O)c3cccnc3C2Nc2ccc(C)cc2)cc1 (stereo not drawn) | i | i | 1.2 | i | i | -7 | i | i | i
COc1ccc(/C=N/N(c2ccccc2)c2ccccc2)cc1O | i | i | 1.9 | 8* | i | -11 | i | i | i
Cc1ccc(/C=C2\S/C(=N/S(=O)(=O)c3cccs3)NC2=O)cc1 | i | i | 0.82 | i | i | -12 | i | i | i
Cc1cc(C)c(S(=O)(=O)N2CCCCC2C(=O)O)c(C)c1 (stereo not drawn) | i | i | 0.86 | i | i | -12 | · | · | ·
O=C(Nc1nc(-c2ccc(S(=O)(=O)N3CCCCCC3)cc2)cs1)c1cccs1 | i | i | -3.2 | i | i | -11 | · | · | ·
Cc1ccc(Cl)cc1N(Cc1ccc(C(=O)NCc2cccnc2)cc1)S(=O)(=O)c1ccccc1 | -8.3* | i | 1.2 | i | i | -8 | i | i | i
Cc1ccc(N=c2oc3cc(O)ccc3cc2C(N)=O)cc1 | i | i | 1.1 | i | i | 2 | · | · | ·
O=C(O)c1ccc(CS(=O)(=O)c2c(Cl)cccc2Cl)o1 | i | i | -0.85 | i | i | -4 | · | · | ·
CC1CC(C)CN(c2ccc(C(=O)NCc3ccc4c(c3)OCO4)cc2[N+](=O)[O-])C1 (stereo not drawn) | -8.5* | i | 0.65 | i | i | -4 | 43%* | i | i
CCC(C)n1c(SCC(=O)NC(=O)Nc2ccc3c(c2)OCCO3)nc2ccccc2c1=O (stereo not drawn) | -15* | i | 0.1 | i | -8.7* | -2 | 50%* | i | 30%*
CC(=O)Nc1sc(C)c(C)c1C(=O)OCC(=O)N(CCC#N)c1cc(C)cc(C)c1 | · | · | · | · | i | · | · | · | ·
